This is a sample that favours compounds with a hit; in the whole collection about 2.3% have one here.
TRPC6 inhibitor – mouse TRPC6 channel inhibition; Q61143; HEK293-TRPC6, membrane potential dye, ACh-evoked depolarization; hits give low values; B-score at 10 µM; 310,000 compounds, 1.1% hits; AID 2553;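 active = B-score under library mean minus 3 SD, initial fluorescence not abnormally high, positive integrated signal ratio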;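 also: B-score derived from integrated fluorescence ratio over the kinetic read; more negative B-score means stronger inhibition of depolarization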
Target sequence (Q61143 whole entry, looked up): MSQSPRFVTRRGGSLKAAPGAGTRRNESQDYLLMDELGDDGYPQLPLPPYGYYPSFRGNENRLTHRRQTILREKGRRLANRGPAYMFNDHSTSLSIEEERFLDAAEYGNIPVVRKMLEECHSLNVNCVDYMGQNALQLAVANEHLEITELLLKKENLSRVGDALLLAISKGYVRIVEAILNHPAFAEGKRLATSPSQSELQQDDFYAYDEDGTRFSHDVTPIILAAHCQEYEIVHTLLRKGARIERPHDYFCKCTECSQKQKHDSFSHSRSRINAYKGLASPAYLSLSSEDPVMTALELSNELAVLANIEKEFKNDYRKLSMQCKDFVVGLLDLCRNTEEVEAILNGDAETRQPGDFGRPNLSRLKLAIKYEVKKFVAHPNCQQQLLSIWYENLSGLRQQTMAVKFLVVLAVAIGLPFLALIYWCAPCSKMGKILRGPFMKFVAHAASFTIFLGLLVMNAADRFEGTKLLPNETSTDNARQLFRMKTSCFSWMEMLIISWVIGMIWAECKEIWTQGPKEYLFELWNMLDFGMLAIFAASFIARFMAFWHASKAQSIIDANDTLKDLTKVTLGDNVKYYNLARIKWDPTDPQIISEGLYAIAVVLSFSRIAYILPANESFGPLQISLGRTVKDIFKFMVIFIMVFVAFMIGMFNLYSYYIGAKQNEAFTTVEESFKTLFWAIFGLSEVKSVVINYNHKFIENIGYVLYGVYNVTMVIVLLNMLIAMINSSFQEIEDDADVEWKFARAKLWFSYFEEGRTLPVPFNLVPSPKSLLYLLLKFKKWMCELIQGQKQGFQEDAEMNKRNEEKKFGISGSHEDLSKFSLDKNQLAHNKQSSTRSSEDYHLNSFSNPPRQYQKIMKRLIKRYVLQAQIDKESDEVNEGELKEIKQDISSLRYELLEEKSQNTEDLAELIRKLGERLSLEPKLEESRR
TRPC4 potent – TRPC4 (mouse) allosteric potentiation; 310,000 compounds, 0.42% hits; HEK293 TRPC4beta/mu-opioid, DAMGO EC20, Fluo-4 Ca2+ flux; hits give high values; Q9QUQ5; B-score at 10 µM;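 active = B-score of calcium response area above 5 SD of library B-scores, with initial fluorescence ratio within 5 SD of library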;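 also: B-score of integrated fluorescence ratio over time as area under calcium response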
TRPC4 block – TRPC4 (mouse) channel inhibition; 300,000 compounds, 0.39% hits; B-score at 10 µM; Q9QUQ5; HEK293 TRPC4beta/mu-opioid, DAMGO-evoked Fluo4 calcium flux; hits give low values; AID 2247;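 active = B-score over 3 SD under the library average, no early fluorescence shift, positive overall ratio signal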
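Assay system: HEK293 cells with stable TRPC4beta plus mu-opioid receptor expression. Dosing: single dose. Measured by: Fluo4 Ca2+ flux fluorescence. Also added: DAMGO in two steps, submaximal then maximal. Read-out: B score from integrated Fluo4 fluorescence ratio.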
TRPC6 activator – activates the mouse TRPC6 cation channel | Q61143 | B-score at 10 µM | 310,000 compounds, 0.13% hits | AID 2550 | HEK293-TRPC6 membrane potential dye fluorescence; hits give high values;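 active = B-score of the integrated fluorescence ratio above library mean plus 3 SD, and starting fluorescence ratio within library mean plus 5 SD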;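 also: higher score means more depolarization so channel activation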
TRPC4 act – TRPC4 (mouse) channel activation | Q9QUQ5 | HEK293 TRPC4beta/mu-opioid, Fluo4 calcium fluorescence; hits give high values | B-score at 10 µM | 310,000 compounds, 0.49% hits | AID 2237;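 active = B-score above 5 SD of library B-scores, and initial fluorescence ratio not above library mean plus 5 SD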;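 also: positive B-score marks a calcium rise read as TRPC4 activation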
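system = HEK293 cells stably co-expressing mouse TRPC4beta and mu-opioid receptor | schedule = Fluo4 dye loading 45 min at room temperature, 110 s recording | measure = B-scored integrated calcium fluorescence ratio | signal = Fluo4 calcium-sensitive dye fluorescence, kinetic, 1 Hz baseline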
TRPC4 spec 2 – second check of whether TRPC6 inhibitors also affect mouse TRPC4. 920 compounds, 42% hits. HEK293 TRPC4/MOR, membrane potential dye fluorescence; channel activated by saturating DAMGO dose. inhibition, % at 10 µM. shares compounds with TRPC6 inhibitor;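 active = compounds whose fluorescence signal differed from control wells by over 3 SD, either direction, in both duplicate plates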
TRPC4 spec – selectivity of TRPC6 inhibitors: effect on mouse TRPC4. shares compounds with TRPC6 inhibitor. 920 compounds, 61% hits. AID 2777. HEK293 TRPC4/mu-opioid, membrane potential fluorescence. activity change, negative = inhibition, % at 10 µM;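 active = rise or fall in signal beyond 3 SD of buffer-only wells in both replicate plates, either sign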;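 also: integrated kinetic ratio of fluorescence range over baseline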
HEK293 MPD ctr 2-1 – second counter-screen for TRPC6 inhibitors: parental HEK293 cells | shares compounds with TRPC6 inhibitor | parental HEK293 membrane potential dye fluorescence; maximal acetylcholine challenge after compound addition | signal change vs control, % at 10 µM | 920 compounds, 31% hits | AID 2779;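 active = membrane potential signal moving either way by over 3 SD of the maximum-effect control, in both duplicate plates, meaning non-specific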
HEK293 MPD ctr-1 – counter-screen for TRPC6 inhibitors: effect in parental HEK293 cells | AID 2780 | membrane potential signal change, % at 10 µM | shares compounds with TRPC6 inhibitor | parental HEK293 membrane potential dye fluorescence | 920 compounds, 60% hits;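 active = membrane potential signal shifting up or down by more than 3 SD of buffer-only wells, on both duplicate plates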
HEK293 MPD ctr-2 – checks TRPC6 modulator effects in parental HEK293 cells; shares compounds with TRPC6 inhibitor; membrane potential dye fluorescence; membrane potential signal change, % at 10 µM; 2,400 compounds, 51% hits; AID 488924;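 active = membrane potential signal moves up or down beyond 5 SD from buffer-only wells, on both duplicate plates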
HEK293 MPD ctr 2-2 – second check of TRPC6 modulator effects in parental HEK293 cells | membrane potential dye fluorescence; after compound, maximal acetylcholine stimulation | AID 488926 | inhibition, % at 10 µM | shares compounds with TRPC6 inhibitor | 2,400 compounds, 14% hits;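 active = membrane potential signal drops by more than 5 SD from the mean control signal, in both duplicate plates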;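 also: plate controls were acetylcholine ECmax control wells for no effect and buffer only wells for full effect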
TRPC4/MOR mod – mouse TRPC4 off-target activity of TRPC6 modulators. 2,400 compounds, 69% hits. percent change from control (negative = decrease, positive = increase), % at 10 µM. shares compounds with TRPC6 inhibitor. HEK293 TRPC4/mu-opioid, membrane potential fluorescence;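 active = membrane potential signal moved up or down beyond 5 SD of buffer control wells, in both duplicate plates, actives on both sides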;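 also: plate controls were assay buffer wells for no effect and DAMGO maximal-effect wells for full effect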
TRPC4 ctr inh 2 – mouse TRPC4 off-target activity of TRPC6 modulators, second screen. shares compounds with TRPC6 inhibitor. HEK293 TRPC4/mu-opioid, membrane potential dye fluorescence; stimulated with maximal-effect DAMGO. inhibition, % at 10 µM. 2,400 compounds, 55% hits;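 active = drop in membrane potential signal beyond 5 SD of the control wells in both duplicate plates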;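 also: TRPC4 counter screen for TRPC6 hits run under conditions tuned for TRPC6 not TRPC4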
TRPC6 inh conf – confirmation of mouse TRPC6 inhibitors | inhibition, % at 10 µM | shares compounds with TRPC6 inhibitor | 3,300 compounds, 43% hits | HEK293-TRPC6, membrane potential dye, ACh-evoked depolarization;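 active = fluorescence ratio falls more than 5 SD below the full-stimulation control mean, in both duplicate runs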;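 also: integrated fluorescence ratio of peak minus minimum over baseline after agonist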
TRPC6 act conf – confirmation of mouse TRPC6 activators. shares compounds with TRPC6 inhibitor. HEK293-TRPC6 membrane potential dye fluorescence, FDSS. 2,800 compounds, 11% hits. activation, % at 10 µM;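 active = ratio signal rise beyond 5 SD above unstimulated control wells' mean, seen in both duplicate runs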;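 also: plate controls were buffer EC0 wells for no effect and acetylcholine ECmax response for full effect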
Starred values were filed as active, the others as inactive; i = inactive; / = no result given.

SMILES	TRPC6 inhibitor	TRPC4 potent	TRPC4 block	TRPC6 activator	TRPC4 act	HEK293 MPD ctr-2	HEK293 MPD ctr 2-2	TRPC4/MOR mod	TRPC4 ctr inh 2	TRPC6 inh conf	TRPC6 act conf	others
CSc1nc(S(=O)(=O)c2ccc(C)cc2)c(Cl)s1	i	i	i	i	i	/	/	/	/	/	/
CN1\C(=C/C=C/C=C/C=[N+](C)C)C(C)(C)c2ccccc21	-5.17*	i	i	i	i	533.0%*	i	-20.5%*	31.5%*	48.0%*	i
Cc1ccc(S(=O)(=O)n2c(N)nc3ccccc32)cc1	-8.44*	i	i	i	i	/	/	/	/	63.5%*	i	TRPC4 spec 2=i;TRPC4 spec=i;HEK293 MPD ctr 2-1=38.0%*;HEK293 MPD ctr-1=i
CCN(CC)c1ccc(C=C2C(=O)OC(C)(C(C)(C)C)OC2=O)cc1 (centres undefined)	i	i	i	46.3*	i	i	i	102.5%*	i	i	i
O=C(COC(=O)C1CCC(N2C(=O)C3C4CCC(C4)C3C2=O)CC1)c1ccc(F)cc1 (centres undefined)	i	i	i	i	i	/	/	/	/	/	/
Cc1ccnc(NC(=O)CCC(=O)c2cccs2)c1	i	i	i	i	i	/	/	/	/	/	/
Cc1cccc(C)c1NC(=O)[C@@]1(CC(=O)O)CC(/C=C/c2ccccc2)=NO1	i	i	i	i	i	/	/	/	/	/	/
Cn1nnnc1SCCNCc1ccccc1OCc1ccccc1Cl	-5.5*	i	i	i	i	122.0%*	i	24.0%*	81.0%*	43.5%*	/
CN1CCC(OC(=O)COc2ccc(Br)cc2)CC1	-5.53*	i	i	i	i	i	i	13.0%*	i	i	/
COc1ccccc1CNC(=O)c1cc(-c2ccncc2)nc2c(Cl)cccc12	i	i	i	i	i	/	/	/	/	/	/
CCN1CCN(c2nc(-c3cccnc3)nc3ccccc23)CC1	-8.22*	i	i	i	i	-355.5%*	i	-58.5%*	62.0%*	57.5%*	i
COc1ccc(CN2C(=O)CCCc3ccccc32)cc1	-5.67*	i	i	i	i	i	i	i	i	i	i
COc1cc2nc(NCCCN3CCN(C)CC3)n3nc(-c4ccccc4)nc3c2cc1OC	-6.6*	i	i	i	i	-75.0%*	i	i	63.0%*	i	i
CNC(=O)CC1C(=O)N(c2ccc(F)cc2)C(=S)N1NC(=O)c1ccc(Cl)cc1 (centres undefined)	-5.57*	i	i	i	i	i	i	i	i	i	i
O=C1S/C(=C\c2ccc(N3CCOCC3)o2)C(=O)N1Cc1c(F)cccc1Cl	i	17*	i	28.4*	43*	226.0%*	i	117.0%*	i	i	i
CN(C)CCCN(C(=O)c1ccco1)c1nc2c(F)cc(F)cc2s1	-7.14*	i	i	i	i	-158.5%*	i	-34.0%*	82.0%*	51.5%*	i
C[C@]12C=CC(=O)C=C1CC[C@@H]1C2=CC[C@]2(C)[C@@H](C(=O)CN3CCN(c4cc(N5CCCC5)nc(N5CCCC5)n4)CC3)CC[C@@H]12	-6.69*	i	i	i	i	-238.0%*	i	-54.0%*	63.5%*	69.0%*	i
CCc1nnc(NC(=O)CSC(=S)N2CCOCC2)s1	-6.91*	i	i	i	i	i	i	i	i	i	i
COc1cccc2c3c(c(C)nc12)CC(C)O3 (centres undefined)	-6.15*	i	i	i	i	-145.5%*	i	-17.5%*	41.0%*	i	i
COCCC(=O)N1CCCC(CCC(=O)NCc2ccc(F)c(F)c2)C1 (centres undefined)	i	i	i	i	i	/	/	/	/	/	/
N#C/C(=C\c1ccc(F)c(Cl)c1)S(=O)(=O)c1ccccn1	i	i	i	i	i	/	/	/	/	/	/
COc1ccc[nH]c1=O	-5.99*	i	i	i	i	i	i	i	i	i	i
COc1ccc(CCNC(=O)C2CCN(Cc3nc(-c4cccc(Cl)c4)oc3C)CC2)cc1OC	-7.33*	i	i	i	i	i	i	i	75.0%*	i	i
Cc1ccc2c(ccn3cc4c(c(=O)n(C)c(=O)n4C)c23)c1	-7.2*	i	i	i	i	/	/	/	/	i	i	TRPC4 spec 2=i;TRPC4 spec=-25.0%*;HEK293 MPD ctr 2-1=i;HEK293 MPD ctr-1=-325.0%*
CCOC(=O)CNC(=O)N1CCCC(Cc2ccccc2)(C(=O)OCC)C1 (centres undefined)	i	i	i	i	i	/	/	/	/	/	/
CN1CCN(C(=O)c2ccc(COc3cc(Cl)ccc3Cl)o2)CC1	-5.66*	i	i	i	i	127.0%*	i	22.0%*	i	i	/

Assay outcomes as filed in PubChem.
